# Laboratory results from ChEMBL document CHEMBL1147115 (2007).
# How the values were obtained:
# [1] = test system: Klebsiella pneumoniae; assay: Antimicrobial activity against ESBL producing Klebsiella pneumoniae 268 isolate infected thigh infection model ICR mouse; format: functional, Thigh muscle
# In short: (§1)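 Female ICR mice (~25 g) were made neutropenic with cyclophosphamide ip (150 and 100 mg/kg, days −4 and −1) and renally impaired with uranyl nitrate 5 mg/kg ip (day −3). Each thigh got 0.1 ml of 10^5 CFU/ml (or 10^7 for high inoculum) im 2 h pre-therapy. Human-simulated regimens were given sc, three mice per group, for 24 h. Efficacy was the log10 CFU/thigh change versus 0-h controls.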
# [2] = test system: Klebsiella pneumoniae; assay: Antimicrobial activity against ESBL producing Klebsiella pneumoniae 270 isolate infected thigh infection model ICR mouse; format: functional, Thigh muscle; in short: as §1
# [3] = test system: Klebsiella pneumoniae; assay: Antimicrobial activity against ESBL producing Klebsiella pneumoniae 260 isolate infected thigh infection model ICR mouse; format: functional, Thigh muscle; in short: as §1
# [4] = test system: Klebsiella pneumoniae; assay: Antimicrobial activity against ESBL producing Klebsiella pneumoniae 264 isolate infected thigh infection model ICR mouse; format: functional, Thigh muscle; in short: as §1
# [5] = test system: Escherichia coli; assay: Antimicrobial activity against ESBL producing Escherichia coli 311 isolate infected thigh infection model ICR mouse; format: functional, Thigh muscle; in short: as §1
# [6] = test system: Klebsiella pneumoniae; assay: Antimicrobial activity against ESBL producing Klebsiella pneumoniae 255 isolate infected thigh infection model ICR mouse; format: functional, Thigh muscle; in short: as §1
# [7] = test system: Klebsiella pneumoniae; assay: Antimicrobial activity against ESBL producing Klebsiella pneumoniae 254 isolate infected thigh infection model ICR mouse; format: functional, Thigh muscle; in short: as §1
# [8] = test system: Klebsiella pneumoniae; assay: Antimicrobial activity against ESBL producing Klebsiella pneumoniae 259 isolate infected thigh infection model ICR mouse; format: functional, Thigh muscle; in short: as §1
# [9] = test system: Klebsiella pneumoniae; assay: Antimicrobial activity against ESBL producing Klebsiella pneumoniae 263 isolate infected thigh infection model ICR mouse; format: functional, Thigh muscle; in short: as §1
# [10] = test system: Klebsiella pneumoniae; assay: Antimicrobial activity against ESBL producing Klebsiella pneumoniae 266 isolate infected thigh infection model ICR mouse; format: functional, Thigh muscle; in short: as §1
# [11] = test system: Klebsiella pneumoniae; assay: Antimicrobial activity against ESBL producing Klebsiella pneumoniae 257 isolate infected thigh infection model ICR mouse; format: functional, Thigh muscle; in short: as §1
# [12] = test system: Klebsiella pneumoniae; assay: Antimicrobial activity against ESBL producing Klebsiella pneumoniae 258 isolate infected thigh infection model ICR mouse; format: functional, Thigh muscle; in short: as §1
# [13] = test system: Klebsiella pneumoniae; assay: Antimicrobial activity against ESBL producing Klebsiella pneumoniae 262 isolate infected thigh infection model ICR mouse; format: functional, Thigh muscle; in short: as §1
# [14] = test system: Klebsiella pneumoniae; assay: Antimicrobial activity against ESBL producing Klebsiella pneumoniae 256 isolate infected thigh infection model ICR mouse; format: functional, Thigh muscle; in short: as §1
# [15] = test system: Klebsiella pneumoniae; assay: Antimicrobial activity against ESBL producing Klebsiella pneumoniae 261 isolate infected thigh infection model ICR mouse; format: functional, Thigh muscle; in short: as §1
# [16] = test system: Klebsiella pneumoniae; assay: Bacteriostasis activity against ESBL producing Klebsiella pneumonia 262 isolate at up to 1.5 ug/ml; format: functional
# [17] = test system: Klebsiella pneumoniae; assay: Activity against ESBL producing Klebsiella pneumonia 262 isolate at up to 4 ug/ml; format: functional
# [18] = test system: Klebsiella pneumoniae; assay: Antimicrobial activity against ESBL producing Klebsiella pneumoniae 230 isolate; format: functional
# [19] = test system: Escherichia coli; assay: Antimicrobial activity against ESBL producing Escherichia coli 130 isolate; format: functional
# [20] = test system: Escherichia coli; assay: Antimicrobial activity against Escherichia coli ATCC 25922 isolate; format: functional
# [21] = test system: Escherichia coli; assay: Antimicrobial activity against Escherichia coli 120 isolate; format: functional
# [22] = test system: Escherichia coli; assay: Antimicrobial activity against ESBL producing Escherichia coli 320 isolate; format: functional
# [23] = test system: Escherichia coli; assay: Antimicrobial activity against ESBL producing Escherichia coli 321 isolate; format: functional
# [24] = test system: Escherichia coli; assay: Antimicrobial activity against ESBL producing Escherichia coli 322 isolate; format: functional
# [25] = test system: Escherichia coli; assay: Antimicrobial activity against ESBL producing Escherichia coli 310 isolate; format: functional
# [26] = test system: Escherichia coli; assay: Antimicrobial activity against ESBL producing Escherichia coli 312 isolate; format: functional
# [27] = test system: Escherichia coli; assay: Antimicrobial activity against ESBL producing Escherichia coli 118 isolate; format: functional
# [28] = test system: Escherichia coli; assay: Antimicrobial activity against ESBL producing Escherichia coli 243 isolate; format: functional
# [29] = test system: Escherichia coli; assay: Antimicrobial activity against ESBL producing Escherichia coli 285 isolate; format: functional
# [30] = test system: Klebsiella pneumoniae; assay: Antimicrobial activity against ESBL producing Klebsiella pneumoniae 225 isolate; format: functional
# [31] = test system: Klebsiella pneumoniae; assay: Antimicrobial activity against ESBL producing Klebsiella pneumoniae 60 isolate; format: functional
# [32] = test system: Escherichia coli; assay: Antimicrobial activity against ESBL producing Escherichia coli 315 isolate; format: functional
# [33] = test system: Escherichia coli; assay: Antimicrobial activity against ESBL producing Escherichia coli 133 isolate; format: functional
# [34] = test system: Klebsiella pneumoniae; assay: Antimicrobial activity against ESBL producing Klebsiella pneumoniae 101 isolate; format: functional
structure (smiles),measurement,setting,value
C[C@@H](O)[C@H]1C(=O)N2C(C(=O)O)=C(S[C@@H]3CN[C@H](C(=O)Nc4cccc(C(=O)O)c4)C3)[C@H](C)[C@H]12,fT>MIC,[1],47%
same,fT>MIC,[2],40%
same,fT>MIC,[3],30%
same,fT>MIC,[4],10%
same,fT>MIC,[5],10%
same,fT>MIC,[6],20%
same,fT>MIC,[7],0%
same,fT>MIC,[8],0%
same,fT>MIC,[9],0%
same,fT>MIC,[10],0%
same,fT>MIC,[11],0%
same,fT>MIC,[12],0%
same,fT>MIC,[13],0%
same,fT>MIC,[14],0%
same,fT>MIC,[15],0%
same,MIC,[16],1.5 µg/mL
same,MIC,[17],4 µg/mL
same,MIC,[18],0.094 µg/mL
same,MIC,[19],1 µg/mL
same,MIC,[20],0.008 µg/mL
same,MIC,[21],0.03 µg/mL
same,MIC,[22],0.5 µg/mL
same,MIC,[23],0.012 µg/mL
same,MIC,[24],0.012 µg/mL
same,MIC,[25],0.064 µg/mL
same,MIC,[26],0.19 µg/mL
same,MIC,[27],0.012 µg/mL
same,MIC,[28],0.064 µg/mL
same,MIC,[29],0.023 µg/mL
same,MIC,[30],0.016 µg/mL
same,MIC,[31],0.012 µg/mL
same,MIC,[32],0.032 µg/mL
same,MIC,[33],1.5 µg/mL
same,MIC,[34],0.094 µg/mL
